Published values pooled from the literature.
Compare with care: the assays were run in different laboratories.
HDAC8: Histone deacetylase 8 (HDAC8, Homo sapiens, UniProt Q9BY41)
murD: UDP-N-acetylmuramoylalanine--D-glutamate ligase (murD, Escherichia coli K-12, UniProt P14900)
BRD4 BD1: Bromodomain-containing protein 4, BD1 (BRD4, Homo sapiens, UniProt O60885)
BAZ1B: Tyrosine-protein kinase BAZ1B (BAZ1B, Homo sapiens, UniProt Q9UIG0)
MAP3K4: Mitogen-activated protein kinase kinase kinase 4 (MAP3K4, Homo sapiens, UniProt Q9Y6R4)

| SMILES | target | observed | action | technique | tested at | measurement | result |
| --- | --- | --- | --- | --- | --- | --- | --- |
| CC[C@H](CC[C@@H](C)[C@H]1CC[C@H]2[C@@H]3CC=C4C[C@@H](O[C@@H]5O[C@H](CO)[C@@H](O)[C@H](O)[C@H]5O)CC[C@]4(C)[C@H]3CC[C@]12C)C(C)C | HDAC8 | enzyme activity | inhibitor |  | 10 µM | inhibition | -8.57% |
| CCCOc1ccc(OC)c(F)c1C(=O)c1ccc(C(=O)N[C@@H]2CNC[C@H]2NC(=O)c2ccc3[nH]ncc3c2)cc1 | cGMP-dependent protein kinase 1 (PRKG1, Homo sapiens, UniProt Q13976) | enzyme activity | inhibitor |  | 50 nM | remaining activity | 22% |
| O=[N+]([O-])c1cccc(COc2ccccc2C=NNS(=O)(=O)c2ccc3ccccc3c2)c1 | murD | enzyme activity | inhibitor | absorbance | 50 µM | remaining activity | 70% |
| CC(C)[C@@H]1NC(=O)[C@@H]2CCCN2C(=O)[C@H](Cc2ccccc2)NC(=O)CSC[C@@H](C(=O)N[C@@H](Cc2ccc(O)cc2)C(N)=O)NC(=O)[C@H](Cc2c[nH]c3ccccc23)NC(=O)[C@H](CCCCN)NC(=O)[C@H](Cc2ccccc2)N(C)C(=O)[C@H](Cc2ccccc2)NC1=O | BRD4 BD1 | thermal stability |  | DSF | 200 µM | ΔTm | -0.27 °C |
| Oc1ccc(-c2nc(-c3ccncc3)c(-c3ccc(F)cc3)[nH]2)cc1 | Histone acetyltransferase KAT2B (KAT2B, Homo sapiens, UniProt Q92831) | thermal stability |  | DSF | 10 µM | ΔTm | -0.19 °C |
| Cc1cc2c(cc1N1C(=O)c3cccc4c(Cl)ccc(c34)C1=O)n(C)c(=O)n2C | BAZ1B | thermal stability |  | DSF | 10 µM | ΔTm | -1 °C |
| Nc1ncnc2c1ncn2[C@@H]1O[C@H](CO)[C@@H](O)[C@H]1O | HDAC8 | enzyme activity | inhibitor |  | 10 µM | inhibition | -15.9% |
| Cc1cnc(Nc2ccc(OCCN3CCCC3)cc2)nc1Nc1cccc(S(=O)(=O)NC(C)(C)C)c1 | BAZ1B | thermal stability |  | DSF | 10 µM | ΔTm | -0.02 °C |
| N#Cc1ccc(COc2ccccc2C=NNS(=O)(=O)c2ccccc2[N+](=O)[O-])cc1 | murD | enzyme activity | inhibitor | absorbance | 100 µM | remaining activity | 86% |
| Nc1ncnc2occ(-c3ccc(NC(=O)Nc4cc(C(F)(F)F)ccc4F)cc3)c12 | MAP3K4 | cell-free assay | inhibitor |  | 20 µM | remaining signal | 1.6% |
| Cc1ccc(C(=O)Nc2ccc(CN3CCN(C)CC3)c(C(F)(F)F)c2)cc1C#Cc1cnc2cccnn12 | MAP3K4 | enzyme activity | inhibitor |  | 23.5 nM | remaining activity | 95% |
| O=C(Nc1ccc(C=NNS(=O)(=O)c2ccc3ccccc3c2)cc1)c1ccccc1 | murD | enzyme activity | inhibitor | absorbance | 100 µM | remaining activity | 56% |
| C[S+]([O-])c1ccc(-c2nc(-c3ccncc3)c(-c3ccc(F)cc3)[nH]2)cc1 (centres unmarked) | Bromodomain-containing protein 4, BD2 (BRD4, Homo sapiens, UniProt O60885) | thermal stability |  | DSF | 10 µM | ΔTm | 1.67 °C |
| O=C(Nc1ccc(C=NNS(=O)(=O)c2ccc3ccccc3c2)cc1)c1cc([N+](=O)[O-])cc([N+](=O)[O-])c1 | murD | enzyme activity | inhibitor | absorbance | 100 µM | remaining activity | 78% |
| Cn1nnc2ccc(NC(=O)c3cccc(C(=O)O)c3)cc21 | BRD4 BD1 | thermal stability |  | DSF | 100 µM | ΔTm | 2.8 °C |
| N#Cc1ccc(COc2ccccc2C=NNS(=O)(=O)Cc2ccccc2F)cc1 | murD | enzyme activity | inhibitor | absorbance | 100 µM | remaining activity | 39% |
| NS(=O)(=O)c1ccc(Nc2nc(-c3ccc(F)cc3)c3ccccc3n2)cc1 | BRD4 BD1 | binding |  | competition with immobilised ligand | 1 µM | remaining binding | 5% |
